# HSF1 inh = HSF1 inhibitors in luciferase reporter cells, primary screen, cell-based, NIH3T3, luminescence. NIH3T3-HGL HSE-luciferase, MG132-induced, luminescence 8 h; active compounds read low. activity change, negative = inhibition, % at 7.5 µM (by protocol). 300,000 tested, 0.77% active;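 active means more than half of replicate wells show activity change below -50%, luminescence cut by over half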;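 further: luciferase reports HSF-1 transcriptional activity via heat shock element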
# Hsp70 act = Hsp70 transcriptional activators, primary screen, cell-based, HeLa, Hsp70 promoter luciferase, luminescence, 10 µM; HeLa Hsp70 promoter luciferase reporter; scaled: vehicle 0, proteasome-inhibitor control 100%; 200,000 tested, 0.04% active; activation, % at 10 µM;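 active means activation above the mean across all tested compounds plus 3 SD, cutoff set per campaign, cut at about 5.5% in these data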
# HSF-1 act = HSF-1 activators, primary screen, NIH3T3-HGL cells, MG132 stress, luminescence, single point; 300,000 tested, 1.7% active; activation, % at 9 µM; NIH3T3-HGL HSF-1 luciferase reporter, 8 h; 100% = twice DMSO control signal; AID 504408, 2011;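 active means mean replicate activation of at least 50% with a set share of replicates each reaching 50%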
# L major viab = Leishmania major promastigote growth inhibition, primary screen | Leishmania major promastigotes, resazurin fluorescence viability | inhibition, % at 10 µM | 200,000 tested, 9% active | AID 1063, 2008; in the data active means inhibition above about 50%;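 further: promastigotes grown with compound for 44 hours at 28 °C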
# T cruzi inh = inhibitors of intracellular T. cruzi growth, primary screen, luminescence, NIH3T3 host cells; 300,000 tested, 1.4% active; T. cruzi beta-gal in NIH3T3, 90 h; inhibition, % (concentration not given with the values);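 active means mean inhibition across valid replicates above about 55%, limit read from the data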;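 further: signal also drops with host cell toxicity which is not excluded here; higher percent means less beta-gal luminescence so fewer parasites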
#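 compound dosing = single 50 nL compound addition per well in DMSO | material = NIH/3T3 host cells with β-galactosidase reporter T. cruzi | input = 5,000 host fibroblasts per well | timing = ≥90 h infection period, 3 h prior cell attachment | read-out basis = percent inhibition of parasite-derived β-gal signal | detection = GalScreen β-gal luminescence, detergent lysis, 60 min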
# Hits are given with their value; – = inactive; · = not tested or not shown. The full list was thinned out, with hits kept by preference.
SMILES,HSF1 inh,Hsp70 act,HSF-1 act,L major viab,T cruzi inh
CC(C)NC(=O)COC(=O)C1CSC2(c3ccc(Br)cc3)CCC(=O)N12 (stereo not given),–,–,–,–,–
COc1ccc(CN(CC2CCC(C(=O)O)CC2)C(=S)Nc2cccc(C)c2)cc1 (stereo not given),–,–,–,–,–
CC(CCc1ccccc1)NC(=O)c1cccc([N+](=O)[O-])c1 (stereo not given),-52.5,–,–,–,–
CCc1ccc(NC(=O)NCCCN2CCCC2=O)cc1,–,·,–,·,–
CNc1ccc(Br)cc(C(=O)/C=C/c2ccc3c(c2)OCO3)c1=O,–,–,–,72,–
O=C(Cn1cncn1)N/N=C/c1cccnc1,–,·,–,·,–
CCCCN(CCCC)CCCN1CC(=O)N2[C@@H](Cc3c([nH]c4ccccc34)C2(C)C)C1=O,–,·,–,·,–
O=C(Nc1cccc(NC(=O)c2ccco2)c1)c1ccccc1,–,·,–,·,–
C=CCc1cc(Cl)ccc1OCCN1CC(C)OC(C)C1 (stereo not given),–,–,–,83,–
COc1ccc(-c2nc(SCC(=O)NC3CCCCC3)n[nH]2)cc1,–,·,–,·,–
COc1ccc(-c2nsc3c(N4CCCC4)ncnc23)cc1,-55,–,–,–,–
CCC(CC)COC(=O)C1=C(C)NC(=O)NC1c1cc(OC)ccc1OC (stereo not given),–,·,70,·,–
Cc1cccc2sc(NC(=O)C3c4ccccc4Oc4ccccc43)nc12,–,–,–,81,–
CC1CN(C(=O)CCC(=O)NCc2ccccc2)c2ccccc2S1 (stereo not given),–,·,–,·,–
O=C(Nc1cccc([N+](=O)[O-])c1)c1cc(S(=O)(=O)N2CCOCC2)cs1,–,·,–,·,–
Cc1ccc2c(Cl)cc(Cl)c(OCC(=O)NC(C)(C)C)c2n1,–,–,–,–,–
C[C@H](O)c1[nH]c2cc(F)ccc2c1[C@H](C)O,–,·,–,·,–
COc1ccc(SCC(=O)Nc2ccc(N3CCN(C)CC3)c(F)c2)cc1,–,–,–,94.0,–
Cc1ccc(C(C)C)cc1OCCCCN1CCCC1,–,–,–,99,–
CN(C)CCCNc1ncc(C(F)(F)F)cc1Cl,–,–,–,–,63
Cc1cc(OCCCn2ccnc2)ccc1C(C)C,–,–,–,99,74
OCC1(CCc2ccccc2)CCN(Cc2ccc(OC(F)F)cc2)CC1,–,–,–,82,–
COc1cccc(C(c2c(N)[nH]c(=S)[nH]c2=O)c2c(N)[nH]c(=S)[nH]c2=O)c1,–,·,–,·,–
CSCC[C@H](NC(=O)Nc1cccc(Br)c1)C(=O)O,–,·,–,·,–
COc1ccccc1C1CC(c2ccc(Br)cc2)=NN1C(=O)c1cccnc1 (stereo not given),–,–,–,51.1,–
SMILES,HSF1 inh,Hsp70 act,HSF-1 act,L major viab,T cruzi inh
Cc1ccc2cc(CCNC(=O)c3cccs3)c(=O)[nH]c2c1C,–,–,58.4,–,–
c1ccc(C2=Nc3ccccc3SC2c2nc3ccccc3[nH]2)cc1 (stereo not given),–,–,83.8,–,–
CC1CCCCN1C(=O)CSc1nc2cc3c(cc2c(=O)n1Cc1ccc2c(c1)OCO2)OCO3 (stereo not given),–,–,–,54.1,–
COc1ccc(-c2nnc3n2N=C(C)CS3)cc1,–,–,–,–,–
Cc1ccc(Cn2ncc3c(N4CCN(CCc5ccccc5)CC4)ncnc32)cc1,–,·,–,·,–
CCOc1nc(NCCO)nc(Nc2cc(Cl)ccc2OC)n1,–,–,–,–,–
O=C(O)c1cccnc1Sc1ccc(Cl)cc1,–,–,–,–,–
COC(=O)c1ccc(NC(=S)NC2CCCCC2)cc1,–,–,–,87.0,–
O=C(c1ccccc1)c1cccc(NC(=O)c2ccco2)c1,–,–,–,97,–
Cc1cccc(Cc2nnc(CCC(=O)N(C)CCc3ccccc3)o2)c1,–,·,64,·,–
Cc1cc(OCC(=O)N2CCC(O)CC2)c2c(C)cc(=O)oc2c1,–,·,–,·,–
CCOc1ccc(S(=O)(=O)c2c(C(=O)c3ccccc3)cnc3cc4c(cc23)OCCO4)cc1,–,–,68,–,71
CCN(CC)CCN(C(=O)c1ccc([N+](=O)[O-])cc1)c1nc2ccc(OC)cc2s1,·,–,·,–,–
CC(C)OP(=O)(OC(C)C)C(Nc1ccccc1)c1ccccc1C(F)(F)F (stereo not given),–,–,–,94.5,–
Cc1ccc(C)c(C(=O)CSc2nc(N)cc(=O)[nH]2)c1,-54.8,·,–,·,–
CC(=O)Nc1cccc(-n2nnc(SCC(=O)N(C)c3ccccc3)n2)c1,–,·,–,·,–
COC(=O)c1ccc(/C=C(\C#N)c2ccccn2)cc1,–,–,86,–,–
COc1ccc(C(=O)CCN2CCN(c3ccc(OC)cc3)CC2)cc1,–,·,–,·,–
COC(=O)c1sc(NC(=O)c2ccoc2C)nc1C,–,–,–,–,–
COc1ccc(S(=O)(=O)C(C#N)c2nc3ccccc3nc2N2CCCC(C)C2)cc1 (stereo not given),–,–,–,–,–
CCOc1cc(/C=C/C(=O)c2ccc(C)cc2)ccc1OCC(=O)N(C)C,·,–,·,100.0,–
CCOC(=O)c1sc(-c2ccccc2)nc1C,–,–,–,–,–
O=C(C/C=N/OCc1c(Cl)cccc1Cl)c1ccc(Cl)cc1,–,–,–,–,–
O=C(Nc1nc(-c2ccccc2)cs1)c1cccc([N+](=O)[O-])c1,–,–,–,–,55
Cc1c(NC(=O)C2CCCCC2)cc(C(=O)N2CCOCC2)cc1[N+](=O)[O-],–,–,–,–,–
SMILES,HSF1 inh,Hsp70 act,HSF-1 act,L major viab,T cruzi inh
CCc1cccc(NC(=O)C2CC2c2ccccc2)c1 (stereo not given),–,·,–,·,–
Cc1ccc(-c2nn(-c3ccccc3)cc2C2SCC(=O)N2Cc2ccccc2)o1 (stereo not given),–,–,–,–,–
Cc1cc2cc(CCNC(=O)CCCc3ccccc3)c(=O)[nH]c2cc1C,–,·,–,·,–
O=[N+]([O-])CC(c1ccc(F)cc1)c1c[nH]c2ccccc12 (stereo not given),–,·,–,·,–
COc1ccc(-c2csc(/C(C#N)=C(\O)CSc3nccn3C)n2)cc1OC,-88,–,–,–,–
O=C(COc1ccc(Cl)cc1)Nc1cccc(-c2ccc(N3CCOCC3)nn2)c1,–,·,55,·,–
Cc1nnc(N/N=C/c2c(Cl)cccc2Cl)n1N,–,–,–,–,–

# Screening results deposited in PubChem BioAssay by several laboratories.
